Laboratory results reported in ChEMBL document CHEMBL4396885, “Thioether-based 2-aminobenzamide derivatives: Novel HDAC inhibitors with potent in vitro and in vivo antitumor activity” (Eur J Med Chem, 2019).

What was measured:
A549 [1] = assay: Induction of apoptosis in human A549 cells assessed as necrotic cells at 1 uM after 48 hrs by Annexin V-FITC/propidium iodide staining based flow cytometry (reference value: 0.135%); format: functional
Summary of the method: (§1)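 A549 seeded 4×10⁶ cells/well, dosed after 12 h with compound at various concentrations, harvested after 48 h. Resuspended in annexin-binding buffer, stained with Annexin V-FITC and propidium iodide for 15 min in the dark, analysed by flow cytometry; means of three separate experiments.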

A549 [2] = assay: Cell cycle arrest in human A549 cells assessed as accumulation of cells at S phase at 2 uM after 48 hrs by propidium iodide staining-based flow cytometry (reference value: 12.83%); format: functional
HCT-116 = assay: Antiproliferative activity against human HCT116 cells assessed as decrease in cell viability after 72 hrs by CCK-8 assay; format: functional, cell-based; conditions: HCT-116, 72 h
Summary of the method: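 Cells grown to 70–85% confluence (A375, A549, HCT116 in RPMI1640; HeLa, SMMC7721 in DMEM; 10% FBS, 37 °C, 5% CO2), seeded 4000/well, dosed after 12 h across a concentration range, incubated 72 h, then CCK-8 for 1 h; absorbance at 450 nm. IC50 as mean ± SD of three separate experiments.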

SMMC-7721 [3] = assay: Antiproliferative activity against human SMMC7721 cells assessed as growth inhibition at 2 uM after 72 hrs by CCK-8 assay relative to control; format: functional; conditions: SMMC-7721, 72 h, read-out: GI
A549 [4] = assay: Antiproliferative activity against human A549 cells assessed as growth inhibition at 2 uM after 72 hrs by CCK-8 assay relative to control; format: functional; conditions: A549, 72 h, read-out: GI
SMMC-7721 [5] = assay: Antiproliferative activity against human SMMC7721 cells assessed as growth inhibition at 8 uM after 72 hrs by CCK-8 assay relative to control; format: functional; conditions: SMMC-7721, 72 h, read-out: GI
Histone deacetylase 2 = Histone deacetylase 2 (Homo sapiens, UniProt Q92769); assay: Inhibition of recombinant human HDAC2 assessed as decrease in deacetylation of FLUOR DE LYS Green substrate preincubated for 10 mins followed by substrate addition and measured after 30 mins by fluorescence based assay
Sequence of Histone deacetylase 2 (Q92769 whole entry): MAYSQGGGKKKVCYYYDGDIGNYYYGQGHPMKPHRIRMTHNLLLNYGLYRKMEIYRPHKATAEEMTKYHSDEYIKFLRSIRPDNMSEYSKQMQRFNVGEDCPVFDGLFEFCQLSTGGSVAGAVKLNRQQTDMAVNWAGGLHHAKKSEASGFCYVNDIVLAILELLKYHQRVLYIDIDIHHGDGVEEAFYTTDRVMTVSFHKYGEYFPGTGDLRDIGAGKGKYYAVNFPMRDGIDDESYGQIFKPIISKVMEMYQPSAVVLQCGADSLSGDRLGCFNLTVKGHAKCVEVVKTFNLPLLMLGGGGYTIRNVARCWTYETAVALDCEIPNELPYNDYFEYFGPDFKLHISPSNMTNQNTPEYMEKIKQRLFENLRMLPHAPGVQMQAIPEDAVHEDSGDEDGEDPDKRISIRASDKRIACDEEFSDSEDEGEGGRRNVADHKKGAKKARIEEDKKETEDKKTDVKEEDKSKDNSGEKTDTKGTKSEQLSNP

A549 [6] = assay: Induction of apoptosis in human A549 cells assessed as viable cells at 1 uM after 48 hrs by Annexin V-FITC/propidium iodide staining based flow cytometry (reference value: 98%); format: functional; conditions: A549, 48 h, read-out: Activity; summary of the method: as §1
A549 [7] = assay: Antiproliferative activity against human A549 cells assessed as growth inhibition at 8 uM after 72 hrs by CCK-8 assay relative to control; format: functional; conditions: A549, 72 h, read-out: GI
Histone deacetylase = assay: Inhibition of HDAC in human HeLa cell nuclear extract assessed as decrease in deacetylation of FLUOR DE LYS Green substrate preincubated for 10 mins followed by substrate addition and measured after 30 mins by fluorescence based assay; format: cell-free
A549 [8] = assay: Cell cycle arrest in human A549 cells assessed as accumulation of cells at G0/G1 phase at 1 uM after 48 hrs by propidium iodide staining-based flow cytometry (reference value: 73.35%); format: functional
A-375 [9] = assay: Antiproliferative activity against human A375 cells assessed as growth inhibition at 8 uM after 72 hrs by CCK-8 assay relative to control; format: functional; conditions: A-375, 72 h, read-out: GI
[10] = AUC (0 to t) in ICR mouse at 4 mg/kg, iv after 0.08 to 24 hrs by LC-MS/MS analysis; format: ADME, organism-based; set-up: time upper 24 hr, dose 4 mg/kg, time lower 0.08 hr, route intravenous; conditions: in vivo
Summary of the method: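 Male ICR mice (29.7~37.4 g), single iv dose 4 mg/kg in DMSO:40% SBE-β-CD 20:80 (v/v). Retro-orbital blood at 0.08–24 h into EDTA-K2 tubes; plasma protein-precipitated with acetonitrile containing internal standards, analysed by LC-MS/MS; n=3 per time point; noncompartmental analysis.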

A549 [11] = assay: Induction of apoptosis in human A549 cells assessed as necrotic cells at 0.5 uM after 48 hrs by Annexin V-FITC/propidium iodide staining based flow cytometry (reference value: 0.135%); format: functional; summary of the method: as §1
A549 [12] = assay: Induction of apoptosis in human A549 cells assessed as viable cells at 2 uM after 48 hrs by Annexin V-FITC/propidium iodide staining based flow cytometry (reference value: 98%); format: functional; conditions: A549, 48 h, read-out: Activity; summary of the method: as §1
[13] = biological target: T1, Protein deacetylase HDAC6 (Homo sapiens, UniProt Q9UBN7); assay: Inhibition of recombinant human His tagged HDAC6 expressed in baculovirus infected insect cells assessed as decrease in deacetylation of FLUOR DE LYS SIRT1 substrate by measuring decrease in fluorescence preincubated for 10 mins followed by substrate addition and measured after 30 mins by fluorescence based assay
T1 sequence (Q9UBN7 whole entry): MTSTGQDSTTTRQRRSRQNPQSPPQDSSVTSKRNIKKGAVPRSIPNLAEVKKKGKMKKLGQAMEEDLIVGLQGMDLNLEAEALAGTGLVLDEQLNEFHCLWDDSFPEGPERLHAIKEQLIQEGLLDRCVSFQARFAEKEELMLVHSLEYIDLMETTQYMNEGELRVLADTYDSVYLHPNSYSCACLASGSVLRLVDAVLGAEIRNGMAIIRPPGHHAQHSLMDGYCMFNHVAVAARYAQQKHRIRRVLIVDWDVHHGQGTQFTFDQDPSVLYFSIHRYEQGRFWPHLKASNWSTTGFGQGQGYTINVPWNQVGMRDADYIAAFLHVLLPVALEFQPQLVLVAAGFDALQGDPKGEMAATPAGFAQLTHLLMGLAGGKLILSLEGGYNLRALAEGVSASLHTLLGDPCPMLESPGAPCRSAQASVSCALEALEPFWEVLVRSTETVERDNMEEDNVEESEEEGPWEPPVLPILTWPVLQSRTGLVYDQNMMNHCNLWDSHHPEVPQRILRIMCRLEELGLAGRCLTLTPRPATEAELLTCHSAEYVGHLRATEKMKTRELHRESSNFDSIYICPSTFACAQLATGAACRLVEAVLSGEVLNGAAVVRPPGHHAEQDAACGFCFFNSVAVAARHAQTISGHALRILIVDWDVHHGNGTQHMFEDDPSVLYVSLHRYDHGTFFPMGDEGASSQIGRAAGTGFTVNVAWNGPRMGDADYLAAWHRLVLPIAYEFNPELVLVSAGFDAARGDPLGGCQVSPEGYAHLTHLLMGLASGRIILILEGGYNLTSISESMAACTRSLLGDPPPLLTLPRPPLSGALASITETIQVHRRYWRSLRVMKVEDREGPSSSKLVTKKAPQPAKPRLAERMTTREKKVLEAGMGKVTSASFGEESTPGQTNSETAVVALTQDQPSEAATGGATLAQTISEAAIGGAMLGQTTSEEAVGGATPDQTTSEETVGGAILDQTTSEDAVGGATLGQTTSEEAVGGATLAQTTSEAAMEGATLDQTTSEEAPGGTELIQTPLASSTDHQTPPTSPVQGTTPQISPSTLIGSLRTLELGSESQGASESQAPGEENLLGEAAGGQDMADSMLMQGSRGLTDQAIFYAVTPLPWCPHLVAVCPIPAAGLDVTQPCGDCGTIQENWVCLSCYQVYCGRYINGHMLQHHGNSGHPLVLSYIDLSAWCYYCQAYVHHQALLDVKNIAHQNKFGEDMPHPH

A-375 [14] = assay: Antiproliferative activity against human A375 cells assessed as growth inhibition at 2 uM after 72 hrs by CCK-8 assay relative to control; format: functional; conditions: A-375, 72 h, read-out: GI

Row | IC50 (HCT-116) [nM] | IC50 (Histone deacetylase 2) [nM] | IC50 (Histone deacetylase) [nM] | AUC(0-t) [10] [ng·h/mL] | IC50 [13] [nM] | SMILES | Activity (A549 [1]) [%] | Activity (A549 [2]) [%] | inhibition of growth at 2 µM (SMMC-7721 [3]) [%] | inhibition of growth at 2 µM (A549 [4]) [%] | inhibition of growth at 8 µM (SMMC-7721 [5]) [%] | viability at 1 µM (A549 [6]) [%] | inhibition of growth at 8 µM (A549 [7]) [%] | Activity (A549 [8]) [%] | inhibition of growth at 8 µM (A-375 [9]) [%] | Activity (A549 [11]) [%] | viability at 2 µM (A549 [12]) [%] | inhibition of growth at 2 µM (A-375 [14]) [%]
1 | 1640 | 205 | > 32000 | 737 | > 32000 | COc1ccc(SCc2ccc(C(=O)Nc3ccccc3N)cc2)cc1 | 1.5 | 12.64 | 33.1 | 45.7 | 80.1 | 67.9 | 70.7 | 41.07 | 81.8 | 13.8 | 47.5 | 10.2
2 | 1740 | 144 | > 32000 | 868 | > 32000 | CCc1ccc(SCc2ccc(C(=O)Nc3ccccc3N)cc2)cc1 | 8.44 | 9.52 | 25.7 | 53.6 | 82.9 | 70.4 | 91.4 | 30.39 | 71.1 | 1.14 | 63.5 | 19.6
